Test results taken from ChEMBL document CHEMBL1687907, “Incorporation of a bioactive reverse-turn heterocycle into a peptide template using solid-phase synthesis to probe melanocortin receptor selectivity and ligand conformations by 2D 1H NMR” (J Med Chem, 2011).
The source made the active and inactive calls. No cut-off for these calls is given here.

How the values were obtained:
Assay type in all cases: functional, cell-based
Melanocortin receptor 3 = Melanocortin receptor 3 (Mus musculus, UniProt P33033); test: Agonist activity at mouse melanocortin 3 receptor expressed in HEK293 cells after 48 hrs by cAMP based beta-galactosidase reporter gene assay
Melanocortin receptor 4 = Melanocortin receptor 4 (Mus musculus, UniProt P56450); test: Agonist activity at mouse melanocortin 4 receptor expressed in HEK293 cells after 48 hrs by cAMP based beta-galactosidase reporter gene assay
[1] = target: Melanocyte-stimulating hormone receptor (Mus musculus, UniProt Q01727); test: Agonist activity at mouse melanocortin 1 receptor expressed in HEK293 cells after 48 hrs by cAMP based beta-galactosidase reporter gene assay
Melanocortin receptor 5 = Melanocortin receptor 5 (Mus musculus, UniProt P41149); test: Agonist activity at mouse melanocortin 5 receptor expressed in HEK293 cells after 48 hrs by cAMP based beta-galactosidase reporter gene assay
[2] = target: Melanocortin receptor 3 (Mus musculus) (UniProt P33033); test: Agonist activity at mouse melanocortin 3 receptor expressed in HEK293 cells at 100 uM after 48 hrs by cAMP based beta-galactosidase reporter gene assay
How it was run: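 HEK-293 cells stably expressing mouse MC3R were CRE/β-galactosidase reporter transfected and stimulated 48 h later for 6 h in IBMX/BSA DMEM. Peptide concentrations reached 100 µM. ONPG read at OD405, normalized to protein and forskolin.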

Melanocortin receptor 3, sequence (P33033 whole entry): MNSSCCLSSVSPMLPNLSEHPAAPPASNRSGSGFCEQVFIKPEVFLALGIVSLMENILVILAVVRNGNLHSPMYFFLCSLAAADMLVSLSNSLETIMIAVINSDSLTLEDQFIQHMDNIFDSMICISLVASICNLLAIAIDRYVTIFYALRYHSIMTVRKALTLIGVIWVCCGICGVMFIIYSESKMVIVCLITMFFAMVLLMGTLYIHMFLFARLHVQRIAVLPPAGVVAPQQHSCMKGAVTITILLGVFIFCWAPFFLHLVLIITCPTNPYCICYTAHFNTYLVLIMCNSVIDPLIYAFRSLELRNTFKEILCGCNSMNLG
Melanocortin receptor 4, sequence (P56450 whole entry): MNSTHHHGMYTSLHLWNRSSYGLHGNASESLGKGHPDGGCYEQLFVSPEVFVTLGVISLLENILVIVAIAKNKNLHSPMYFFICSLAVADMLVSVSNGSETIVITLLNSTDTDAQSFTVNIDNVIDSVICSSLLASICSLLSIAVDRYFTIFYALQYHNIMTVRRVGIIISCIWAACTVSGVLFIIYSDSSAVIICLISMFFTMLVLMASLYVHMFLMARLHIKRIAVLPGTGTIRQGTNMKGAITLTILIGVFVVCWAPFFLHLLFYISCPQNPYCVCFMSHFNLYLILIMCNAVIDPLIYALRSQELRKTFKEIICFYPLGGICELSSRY
Melanocyte-stimulating hormone receptor, sequence (Q01727 whole entry): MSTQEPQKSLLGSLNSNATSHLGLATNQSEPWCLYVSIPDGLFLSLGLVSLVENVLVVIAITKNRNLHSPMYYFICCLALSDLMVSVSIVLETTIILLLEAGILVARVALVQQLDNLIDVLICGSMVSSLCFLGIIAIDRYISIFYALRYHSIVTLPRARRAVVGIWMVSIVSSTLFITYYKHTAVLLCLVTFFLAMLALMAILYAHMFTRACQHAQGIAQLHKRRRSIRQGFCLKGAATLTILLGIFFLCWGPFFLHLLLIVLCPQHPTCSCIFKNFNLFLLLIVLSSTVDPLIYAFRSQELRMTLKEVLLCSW
Melanocortin receptor 5, sequence (P41149 whole entry): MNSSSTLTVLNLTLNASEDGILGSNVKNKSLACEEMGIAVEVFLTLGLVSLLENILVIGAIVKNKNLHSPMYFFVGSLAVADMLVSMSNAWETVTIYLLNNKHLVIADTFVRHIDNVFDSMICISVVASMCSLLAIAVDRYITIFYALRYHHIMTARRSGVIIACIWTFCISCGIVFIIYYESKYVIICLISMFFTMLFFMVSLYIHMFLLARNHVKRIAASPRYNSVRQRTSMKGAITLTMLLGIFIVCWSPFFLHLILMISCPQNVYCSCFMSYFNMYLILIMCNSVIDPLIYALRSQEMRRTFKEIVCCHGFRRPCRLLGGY
Melanocortin receptor 3 (Mus musculus), sequence (P33033 whole entry): as the sequence (P33033 whole entry) above

| SMILES | EC50 (Melanocortin receptor 3) [nM] | EC50 (Melanocortin receptor 4) [nM] | EC50 [1] [nM] | EC50 (Melanocortin receptor 5) [nM] | Activity [2] |
| --- | --- | --- | --- | --- | --- |
| C[C@@H]1NC(=O)[C@H](CC(N)=O)NC(=O)[C@H](Cc2c[nH]c3ccccc23)NC(=O)[C@H](CCCN=C(N)N)NC(=O)[C@@H](Cc2ccccc2)NC(=O)[C@H](Cc2cnc[nH]2)NC(=O)[C@@H](NC(=O)[C@@H](N)Cc2ccc(O)cc2)CSSC[C@@H](C(=O)N[C@@H](Cc2ccc(O)cc2)C(N)=O)NC(=O)[C@H](Cc2ccccc2)NC1=O | 2 | 0.27 | 0.35 | 2.3 |  |
| C[C@@H]1NC(=O)[C@H](CC(N)=O)NC(=O)[C@H](Cc2c[nH]c3ccccc23)NC(=O)[C@H](CCCNC(=N)N)N2C[C@@H](Cc3ccccc3)NC(=O)[C@H](CSCC2=O)NC(=O)[C@H](Cc2cnc[nH]2)NC(=O)[C@@H](NC(=O)[C@@H](N)Cc2ccc(O)cc2)CSSC[C@@H](C(=O)N[C@@H](Cc2ccc(O)cc2)C(N)=O)NC(=O)[C@H](Cc2ccccc2)NC1=O |  |  |  |  | inactive |
| C[C@@H]1NC(=O)[C@H](CC(N)=O)NC(=O)[C@H](Cc2c[nH]c3ccccc23)NC(=O)[C@H](CCCNC(=N)N)NC(=O)[C@@H](Cc2ccccc2)N2C[C@H](Cc3cnc[nH]3)NC(=O)[C@@H](CSCC2=O)NC(=O)[C@@H](NC(=O)[C@@H](N)Cc2ccc(O)cc2)CSSC[C@@H](C(=O)N[C@@H](Cc2ccc(O)cc2)C(N)=O)NC(=O)[C@H](Cc2ccccc2)NC1=O |  |  |  |  | inactive |
| CC(=O)N[C@@H](Cc1cnc[nH]1)C(=O)N[C@H](Cc1ccccc1)C(=O)N[C@@H]1CSCC(=O)N([C@@H](Cc2c[nH]c3ccccc23)C(N)=O)C[C@H](CCCN=C(N)N)NC1=O | 7600 | 650 | 164 | 335 |  |
| C[C@@H]1NC(=O)[C@H](CC(N)=O)NC(=O)[C@H](Cc2c[nH]c3ccccc23)NC(=O)[C@H](CCCNC(=N)N)N2C[C@@H](Cc3ccccc3)NC(=O)[C@@H](CSCC2=O)NC(=O)[C@H](Cc2cnc[nH]2)NC(=O)[C@@H](NC(=O)[C@@H](N)Cc2ccc(O)cc2)CSSC[C@@H](C(=O)N[C@@H](Cc2ccc(O)cc2)C(N)=O)NC(=O)[C@H](Cc2ccccc2)NC1=O |  | 3210 |  |  |  |
| C[C@@H]1NC(=O)[C@H](CC(N)=O)NC(=O)[C@H](Cc2c[nH]c3ccccc23)N2C[C@H](CCCN=C(N)N)NC(=O)[C@H](CSCC2=O)NC(=O)[C@@H](Cc2ccccc2)NC(=O)[C@H](Cc2cnc[nH]2)NC(=O)[C@@H](NC(=O)[C@@H](N)Cc2ccc(O)cc2)CSSC[C@@H](C(=O)N[C@@H](Cc2ccc(O)cc2)C(N)=O)NC(=O)[C@H](Cc2ccccc2)NC1=O | 495 | 85 | 33 | 72 |  |
